From ChEMBL document CHEMBL2311453, “Tetrahydropyrroloquinolinone type dual inhibitors of aromatase/aldosterone synthase as a novel strategy for breast cancer patients with elevated cardiovascular risks” (J Med Chem, 2013)

Tests used:
V79MZh = assay: Selectivity factor, ratio of IC50 for human CYP11B1 to IC50 for human CYP11B2 expressed in hamster V79MZh cells; assay type: cell-based
Outline: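 SF calculated as IC50(CYP11B1)/IC50(CYP11B2). Both IC50s come from V79MZh hamster fibroblasts expressing the human enzyme, with [1,2-³H]-11-deoxycorticosterone at 100 nM as substrate.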

Aromatase = biological target: T1, Aromatase (Homo sapiens, UniProt P11511); assay: Inhibition of human CYP19 using [1beta-3H]androstenedione as substrate by 3H2O method
T1 sequence (P11511 whole entry): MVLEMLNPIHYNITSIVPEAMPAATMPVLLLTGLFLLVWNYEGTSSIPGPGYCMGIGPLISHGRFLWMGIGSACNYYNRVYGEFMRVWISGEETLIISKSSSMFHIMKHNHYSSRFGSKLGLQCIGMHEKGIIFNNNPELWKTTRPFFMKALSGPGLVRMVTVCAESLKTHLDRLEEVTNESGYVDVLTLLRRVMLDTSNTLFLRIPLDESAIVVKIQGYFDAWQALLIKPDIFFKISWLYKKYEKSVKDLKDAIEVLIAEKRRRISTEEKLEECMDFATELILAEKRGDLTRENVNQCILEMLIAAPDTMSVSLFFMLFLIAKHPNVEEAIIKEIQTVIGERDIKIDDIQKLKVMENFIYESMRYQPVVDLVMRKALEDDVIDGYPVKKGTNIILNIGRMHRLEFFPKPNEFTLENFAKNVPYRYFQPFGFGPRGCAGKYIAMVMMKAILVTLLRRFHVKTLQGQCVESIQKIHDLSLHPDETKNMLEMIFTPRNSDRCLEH

[1] = biological target: T2, Cytochrome P450 11B2, mitochondrial (Homo sapiens, UniProt P19099); assay: Inhibition of human CYP11B2 expressed in hamster V79MZh cells using [1,2-3H]-11-deoxy-corticosterone as substrate; assay type: cell-based
T2 sequence (P19099 whole entry): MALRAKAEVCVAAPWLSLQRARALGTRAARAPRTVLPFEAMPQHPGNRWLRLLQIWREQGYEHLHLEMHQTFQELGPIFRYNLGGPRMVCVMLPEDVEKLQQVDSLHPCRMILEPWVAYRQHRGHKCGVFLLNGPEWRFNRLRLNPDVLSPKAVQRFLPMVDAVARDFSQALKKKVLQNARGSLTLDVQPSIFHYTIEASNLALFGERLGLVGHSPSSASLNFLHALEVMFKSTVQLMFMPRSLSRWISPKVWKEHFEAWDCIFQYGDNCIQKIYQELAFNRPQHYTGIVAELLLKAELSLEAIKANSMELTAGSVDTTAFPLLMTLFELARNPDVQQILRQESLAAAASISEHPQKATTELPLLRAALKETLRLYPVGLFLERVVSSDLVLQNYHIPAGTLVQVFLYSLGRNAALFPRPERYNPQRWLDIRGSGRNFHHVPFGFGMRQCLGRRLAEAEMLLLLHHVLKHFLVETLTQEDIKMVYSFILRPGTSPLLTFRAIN
Outline: (§1)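 V79MZh hamster fibroblasts stably expressing human CYP11B1 or CYP11B2, incubated with [1,2-³H]-11-deoxycorticosterone (100 nM) and inhibitor at varying concentrations. IC50 taken as mean of at least three experiments (relative SD under 25%).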

[2] = biological target: T3, Cytochrome P450 11B1, mitochondrial (Homo sapiens, UniProt P15538); assay: Inhibition of human CYP11B1 expressed in hamster V79MZh cells using [1,2-3H]-11-deoxy-corticosterone as substrate; assay type: cell-based; outline: as §1
T3 sequence (P15538 whole entry): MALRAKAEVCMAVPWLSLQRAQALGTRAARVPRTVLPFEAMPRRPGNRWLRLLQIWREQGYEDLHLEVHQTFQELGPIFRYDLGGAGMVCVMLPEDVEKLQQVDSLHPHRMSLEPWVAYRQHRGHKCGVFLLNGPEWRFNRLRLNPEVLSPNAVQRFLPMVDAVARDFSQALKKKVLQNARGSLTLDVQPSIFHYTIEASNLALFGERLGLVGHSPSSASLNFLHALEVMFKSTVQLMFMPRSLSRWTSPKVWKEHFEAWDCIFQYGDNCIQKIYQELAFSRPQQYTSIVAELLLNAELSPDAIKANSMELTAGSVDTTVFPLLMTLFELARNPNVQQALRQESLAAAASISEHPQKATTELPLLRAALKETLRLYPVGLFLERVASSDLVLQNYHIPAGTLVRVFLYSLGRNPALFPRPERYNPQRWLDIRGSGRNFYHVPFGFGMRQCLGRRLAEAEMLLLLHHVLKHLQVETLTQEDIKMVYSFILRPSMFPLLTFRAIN

CYP17 = biological target: T4, CYP17 (Homo sapiens, UniProt P05093); assay: Inhibition of human CYP17 expressed in Escherichia coli using progesterone as substrate at 2 uM; conditions: probe progesterone
T4 sequence (P05093 whole entry): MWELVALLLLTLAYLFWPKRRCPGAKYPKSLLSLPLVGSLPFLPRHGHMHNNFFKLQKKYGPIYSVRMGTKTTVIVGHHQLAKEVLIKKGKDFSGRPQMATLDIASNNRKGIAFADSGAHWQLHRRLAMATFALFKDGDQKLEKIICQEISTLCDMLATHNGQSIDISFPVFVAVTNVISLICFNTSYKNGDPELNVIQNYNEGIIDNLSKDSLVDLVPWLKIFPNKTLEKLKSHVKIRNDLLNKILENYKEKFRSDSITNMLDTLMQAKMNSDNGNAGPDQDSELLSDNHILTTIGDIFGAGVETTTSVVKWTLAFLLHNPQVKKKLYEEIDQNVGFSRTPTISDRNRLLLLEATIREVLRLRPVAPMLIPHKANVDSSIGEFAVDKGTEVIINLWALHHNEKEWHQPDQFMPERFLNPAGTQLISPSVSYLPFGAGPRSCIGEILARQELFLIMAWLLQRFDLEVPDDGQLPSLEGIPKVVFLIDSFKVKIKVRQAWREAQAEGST
Outline: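 Enzyme source was the 90000g sediment of E. coli coexpressing human CYP17 and cytochrome P450 reductase. Progesterone substrate at 25 μM, NADPH cofactor, inhibitor at 2 μM. Percent inhibition is the mean of at least two experiments (SD under 10%).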

Compound | Ratio IC50 (V79MZh) | IC50 (Aromatase) [nM] | IC50 [1] [nM] | IC50 [2] [nM] | inhibition at 2 µM (CYP17) [%]
COc1ccc(C(c2ccncc2)c2cc3c4c(c2)CCN4C(=O)CC3)cc1 (stereo in doubt; 3k) [listing 1 of 2 here] | 16 |  |  |  | 
COc1ccccc1C(c1cccnc1)c1cc2c3c(c1)CCN3C(=O)CC2 (stereo not given) | < 0.3 | 3660 | > 5000 | 2270 | 
N#Cc1ccc(C2CCCc3cncn32)cc1 (stereo not given) [FADROZOLE] |  |  |  |  | < 3
O=C1CCc2cc(C(c3ccncc3)c3ccc(F)cc3)cc3c2N1CC3 (stereo not given) | 1.6 | 116 | 56 | 88 | 55
O=C1CCc2cc(C(O)c3cccnc3)cc3c2N1CC3 (stereo not given) | < 0.1 | > 5000 | > 5000 | 750 | 
O=C1CCc2cc(C(O)c3ccncc3)cc3c2N1CC3 (stereo not given) | 0.6 | > 5000 | 563 | 347 | < 3
O=C1CCc2cc(C(c3ccccc3)c3cccnc3)cc3c2N1CC3 (stereo not given) | 0.5 | 2130 | 132 | 68 | 
Cc1cccc(C(c2ccncc2)c2cc3c4c(c2)CCN4C(=O)CC3)c1 (stereo not given) | 33 | 32 | 41 | 1340 | 46
COc1ccc(C(c2ccncc2)c2cc3c4c(c2)CCN4C(=O)CC3)cc1 (single isomer, unassigned; (-)) [listing 1 of 2 here] | 6.9 |  |  |  | 
COc1ccc(C(c2ccncc2)c2cc3c4c(c2)CCN4C(=O)CC3)cc1 (single isomer, unassigned; (+)) [listing 1 of 2 here] |  | 273 | 46 | 1690 | 
O=C1CCc2cc(Cc3ccncc3)cc3c2N1CC3 | 1.1 | 2130 | 204 | 224 | 8
C=C(c1cccnc1)c1cc2c3c(c1)CCN3C(=O)CC2 | 0.1 | > 5000 | 468 | 41 | < 3
CC(C)C(c1ccncc1)c1cc2c3c(c1)CCN3C(=O)CC2 (stereo not given) | 1.9 | 889 | 750 | 1420 | 
CC(c1ccncc1)c1cc2c3c(c1)CCN3C(=O)CC2 (stereo not given) | 1.9 | 1500 | 74 | 140 | 
COc1ccc(C(c2ccncc2)c2cc3c4c(c2)CCN4C(=O)CC3)cc1 (stereo in doubt; 3k) [listing 2 of 2 here] |  | 124 | 52 | 810 | 53
O=C1CCc2cc(Cc3cccnc3)cc3c2N1CC3 | 0.2 | 3340 | 74 | 16 | < 3
O=C1CCc2cc(C(c3ccc(F)cc3)c3cccnc3)cc3c2N1CC3 (stereo not given) | 0.1 | 140 | 587 | 78 | 
O=C1CCc2cc(C(c3ccccc3)c3ccncc3)cc3c2N1CC3 (stereo not given) | 14 | 880 | 390 | 5400 | 
O=C1CCc2cc(C(O)(c3ccccc3)c3ccncc3)cc3c2N1CC3 (stereo not given) | 8.8 | 105 | 85 | 745 | 43
N#Cc1ccc(C(c2ccc(C#N)cc2)n2cncn2)cc1 [LETROZOLE] |  |  | 1420 | 2620 | 7
O=C1CCc2cc(C(c3ccncc3)c3cccc(Cl)c3)cc3c2N1CC3 (stereo not given) | 13 | 19 | 51 | 646 | 58
O=C1CCc2cc(C(c3ccncc3)C3CCCCC3)cc3c2N1CC3 (stereo not given) | > 4 | 74 | 1290 | > 5000 | 
O=C1CCc2cc(C(c3ccncc3)c3cc(C(F)(F)F)cc(C(F)(F)F)c3)cc3c2N1CC3 (stereo not given) | > 3 | 246 | 1580 | > 5000 | 
COc1ccc(C(c2ccncc2)c2cc3c4c(c2)CCN4C(=O)CC3)cc1 (single isomer, unassigned; (+)) [listing 2 of 2 here] | 37 |  |  |  | 
COc1ccc(C(c2ccncc2)c2cc3c4c(c2)CCN4C(=O)CC3)cc1 (single isomer, unassigned; (-)) [listing 2 of 2 here] |  | 92 | 74 | 511 | 
Cc1cccc(C(c2cccnc2)c2cc3c4c(c2)CCN4C(=O)CC3)c1 (stereo not given) | < 0.2 | > 5000 | > 5000 | 1220 | 
O=C1CCc2cc(C(c3ccncc3)c3cccc(F)c3)cc3c2N1CC3 (stereo not given) | 6 | 74 | 88 | 532 | 
O=C1CCc2cc(C(c3cccnc3)c3cccc(Cl)c3)cc3c2N1CC3 (stereo not given) | < 0.1 | 1350 | > 5000 | 36 | 
